According to ChEMBL document CHEMBL1126948, “Exploration of neutral endopeptidase active site by a series of new thiol-containing inhibitors” (J Med Chem, 1993):

What follows are molecules tested against T1, Angiotensin-converting enzyme (Homo sapiens, UniProt P12821) (assay: Inhibitory concentration was evaluated by Inhibiting 50% of Angiotensin I converting enzyme activity using 50 uM N-Cbz-Phe-His-Leu as substrate).
T1 sequence (P12821 whole entry): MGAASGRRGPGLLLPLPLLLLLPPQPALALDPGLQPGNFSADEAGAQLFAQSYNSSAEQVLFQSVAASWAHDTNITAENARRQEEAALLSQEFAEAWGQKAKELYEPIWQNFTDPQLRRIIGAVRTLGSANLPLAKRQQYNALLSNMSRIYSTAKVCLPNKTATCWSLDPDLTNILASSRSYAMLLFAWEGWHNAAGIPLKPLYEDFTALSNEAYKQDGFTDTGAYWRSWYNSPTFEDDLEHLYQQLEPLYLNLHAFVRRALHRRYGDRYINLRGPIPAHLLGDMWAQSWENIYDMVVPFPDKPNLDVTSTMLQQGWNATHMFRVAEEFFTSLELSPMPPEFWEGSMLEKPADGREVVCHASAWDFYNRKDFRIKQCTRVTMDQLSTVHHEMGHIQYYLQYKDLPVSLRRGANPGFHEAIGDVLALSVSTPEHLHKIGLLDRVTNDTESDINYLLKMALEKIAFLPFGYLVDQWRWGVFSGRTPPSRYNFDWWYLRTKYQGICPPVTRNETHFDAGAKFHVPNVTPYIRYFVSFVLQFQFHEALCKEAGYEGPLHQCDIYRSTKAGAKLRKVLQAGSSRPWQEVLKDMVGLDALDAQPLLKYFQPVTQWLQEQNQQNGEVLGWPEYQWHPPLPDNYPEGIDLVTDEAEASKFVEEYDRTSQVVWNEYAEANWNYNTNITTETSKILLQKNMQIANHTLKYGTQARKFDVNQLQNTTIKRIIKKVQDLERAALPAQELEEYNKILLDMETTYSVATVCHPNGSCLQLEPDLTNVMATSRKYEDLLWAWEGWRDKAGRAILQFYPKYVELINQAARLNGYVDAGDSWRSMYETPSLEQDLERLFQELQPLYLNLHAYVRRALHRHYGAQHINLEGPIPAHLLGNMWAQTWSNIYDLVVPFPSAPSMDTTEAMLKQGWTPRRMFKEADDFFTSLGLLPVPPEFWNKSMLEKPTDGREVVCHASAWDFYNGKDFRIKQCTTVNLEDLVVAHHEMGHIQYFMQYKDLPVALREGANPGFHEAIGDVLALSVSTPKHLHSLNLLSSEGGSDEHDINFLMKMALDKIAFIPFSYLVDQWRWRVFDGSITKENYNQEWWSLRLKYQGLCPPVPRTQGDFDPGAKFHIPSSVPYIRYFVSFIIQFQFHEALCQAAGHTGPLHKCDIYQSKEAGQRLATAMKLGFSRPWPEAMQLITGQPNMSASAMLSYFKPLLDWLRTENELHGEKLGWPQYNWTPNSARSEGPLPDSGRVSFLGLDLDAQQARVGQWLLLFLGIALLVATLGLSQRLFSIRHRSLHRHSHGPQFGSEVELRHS
`CCC(C)C(NC(=O)C(Cc1ccccc1)C(C)S)C(=O)NC(Cc1ccc(O)cc1)C(=O)O` (stereo not given) showed an IC50 of 0.3 µM.
`CCCCC(NC(=O)C(Cc1ccccc1)C(C)S)C(=O)NC(Cc1ccc(O)cc1)C(=O)O` (stereo not given) gave an IC50 of 6.1 µM.
In the case of `CC(C)C(NC(=O)C(Cc1ccccc1)C(C)S)C(=O)NC(Cc1ccc(O)cc1)C(=O)O` (stereo not given), the IC50 is reported as 1.3 µM.
Molecule `CC(S)C(Cc1ccccc1)C(=O)NCC(=O)O` (stereo not given) has an IC50 of 11 µM.
`CC(C)CC(S)CC(=O)NC(Cc1ccccc1)C(=O)NC(Cc1ccc(O)cc1)C(=O)O` (stereo not given) showed an IC50 of 2.8 µM.

These molecules were tested against T2, Neprilysin (Oryctolagus cuniculus, UniProt P08049) (assay: Inhibitory concentration was evaluated by Inhibiting 50% of Neutral endopeptidase enzyme (NEP) activity using 20 nM [3H]D-Ala2-Leu-enkephalin as substrate).
T2 sequence (P08049 whole entry): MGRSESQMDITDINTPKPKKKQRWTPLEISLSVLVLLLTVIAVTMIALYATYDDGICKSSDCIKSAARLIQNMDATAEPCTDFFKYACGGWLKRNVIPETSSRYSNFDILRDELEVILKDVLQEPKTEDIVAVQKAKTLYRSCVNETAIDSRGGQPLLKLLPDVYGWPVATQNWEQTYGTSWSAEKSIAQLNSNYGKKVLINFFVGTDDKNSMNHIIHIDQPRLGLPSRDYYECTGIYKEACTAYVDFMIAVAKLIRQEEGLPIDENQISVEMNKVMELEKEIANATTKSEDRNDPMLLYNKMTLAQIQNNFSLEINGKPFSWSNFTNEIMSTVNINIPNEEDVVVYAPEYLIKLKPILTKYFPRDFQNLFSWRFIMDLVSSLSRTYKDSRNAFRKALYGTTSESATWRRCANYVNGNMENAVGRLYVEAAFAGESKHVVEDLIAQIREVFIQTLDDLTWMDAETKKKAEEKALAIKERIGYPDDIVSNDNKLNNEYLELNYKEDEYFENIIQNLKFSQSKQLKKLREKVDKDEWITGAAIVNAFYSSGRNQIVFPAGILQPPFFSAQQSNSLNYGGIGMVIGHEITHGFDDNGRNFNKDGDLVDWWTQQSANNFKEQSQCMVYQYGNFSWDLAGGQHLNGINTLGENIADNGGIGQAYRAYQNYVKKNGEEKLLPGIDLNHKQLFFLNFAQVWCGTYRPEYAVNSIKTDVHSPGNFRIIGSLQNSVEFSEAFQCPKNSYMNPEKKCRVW
Outline: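 NEP purified to homogeneity from rabbit kidney, final 1 pmol/100 μL. Preincubated 15 min at 25 °C with or without increasing inhibitor concentrations in 50 mM Tris-HCl pH 7.4. [3H]-D-Ala2-Leu-enkephalin added to a final 20 nM. Stopped after 30 min with 0.5 M HCl. Tritiated metabolites separated on polystyrene beads. IC50 by log probit of five concentrations, mean ± SEM of three independent experiments.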
In the case of `CC(C)CC(S)C(Cc1ccccc1)C(=O)NC(Cc1ccc(O)cc1)C(=O)O` (stereo not given), the IC50 is reported as 0.026 µM.
Molecule `CC(C)C(C(=O)NC(Cc1ccc(O)cc1)C(=O)O)C(S)CCc1ccccc1` (stereo not given) has an IC50 of 0.053 µM.
With `CCC(C)C(NC(=O)C(Cc1ccccc1)C(C)S)C(=O)NC(Cc1ccc(O)cc1)C(=O)O` (stereo not given) the IC50 was 0.38 µM.
Work on `CC(C)CC(S)CC(=O)NC(Cc1ccccc1)C(=O)O` (stereo not given) yielded an IC50 of 0.037 µM.
With `CC(C)CC(S)[C@H](Cc1ccccc1)C(=O)N[C@@H](C)C(=O)O` (stereo not given in full) the IC50 was 0.04 µM.
`CCCCC(NC(=O)C(Cc1ccccc1)C(C)S)C(=O)NC(Cc1ccc(O)cc1)C(=O)O` (stereo not given) was tested, and the IC50 was 0.05 µM.
With `CC(C)C[C@@H](S)[C@H](Cc1ccccc1)C(=O)N[C@@H](C)C(=O)O` the IC50 was 0.02 µM.
`O=C(O)C(Cc1ccc(O)cc1)NC(=O)C(Cc1ccccc1)C(S)CCc1ccccc1` (stereo not given) showed an IC50 of 0.18 µM.
`CC(C)C(NC(=O)C(Cc1ccccc1)C(C)S)C(=O)NC(Cc1ccc(O)cc1)C(=O)O` (stereo not given) showed an IC50 of 0.32 µM.
For `CC(C)C[C@H](S)[C@H](Cc1ccccc1)C(=O)N[C@@H](C)C(=O)O`, the IC50 was 0.035 µM.
`CC(C)C[C@H](S)[C@@H](Cc1ccccc1)C(=O)N[C@@H](C)C(=O)O` showed an IC50 of 0.0036 µM.
For `CC(S)C(Cc1ccccc1)C(=O)NCC(=O)O` (stereo not given), the IC50 was 0.05 µM.
For `CC(C)CC(S)CC(=O)NC(Cc1ccccc1)C(=O)NC(Cc1ccc(O)cc1)C(=O)O` (stereo not given), the IC50 was 0.05 µM.
`CC(NC(=O)C(Cc1ccccc1)C(S)CCc1ccccc1)C(=O)O` (stereo not given) was tested, and the IC50 was 0.044 µM.
For `CC(C)CC(S)C(Cc1ccccc1)C(=O)NC(C)C(=O)O` (stereo not given), the IC50 was 0.014 µM.

Each molecule was assayed against T1, Angiotensin-converting enzyme (assay: Inhibitory concentration was evaluated by inhibiting 50% of Angiotensin I Converting Enzyme activity using 50 micro M N-Cbz-Phe-His-Leu as substrate).
Outline: (§1)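 Recombinant human ACE preincubated 15 min at 37 °C with various inhibitor concentrations in 50 mM Tris-HCl pH 7.4. N-Cbz-Phe-His-Leu then added to a final 0.05 mM. Reaction ran 15 min and was stopped with 2 M NaOH. His-Leu measured fluorimetrically (ex 365, em 495 nm) against a His-Leu calibration curve. IC50 by log probit of five concentrations, mean ± SEM of three independent experiments.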
`CC(C)C[C@H](S)[C@@H](Cc1ccccc1)C(=O)N[C@@H](C)C(=O)O` showed an IC50 of 16.1 µM.

What follows are molecules tested against T1, Angiotensin-converting enzyme (assay: Inhibitory concentration was evaluated by inhibiting 50% of Angiotensin I Converting Enzyme activity using 50 uM N-Cbz-Phe-His-Leu as substrate).
Outline: as §1
`CC(C)CC(S)C(Cc1ccccc1)C(=O)NC(Cc1ccc(O)cc1)C(=O)O` (stereo not given) gave an IC50 of 0.71 µM.
In the case of `CC(C)C(C(=O)NC(Cc1ccc(O)cc1)C(=O)O)C(S)CCc1ccccc1` (stereo not given), the IC50 is reported as 4.5 µM.
`CC(C)CC(S)CC(=O)NC(Cc1ccccc1)C(=O)O` (stereo not given) was tested, and the IC50 was 10 µM.
Work on `CC(C)CC(S)[C@H](Cc1ccccc1)C(=O)N[C@@H](C)C(=O)O` (stereo not given in full) yielded an IC50 of 4 µM.
In the case of `CC(C)C[C@@H](S)[C@H](Cc1ccccc1)C(=O)N[C@@H](C)C(=O)O`, the IC50 is reported as 5 µM.
`O=C(O)C(Cc1ccc(O)cc1)NC(=O)C(Cc1ccccc1)C(S)CCc1ccccc1` (stereo not given) gave an IC50 of 1.6 µM.
`CC(C)C[C@H](S)[C@H](Cc1ccccc1)C(=O)N[C@@H](C)C(=O)O` was tested, and the IC50 was 10 µM.
`CC(NC(=O)C(Cc1ccccc1)C(S)CCc1ccccc1)C(=O)O` (stereo not given) gave an IC50 of 4 µM.
For `CC(C)CC(S)C(Cc1ccccc1)C(=O)NC(C)C(=O)O` (stereo not given), the IC50 was 12 µM.
